Experimental data from ChEMBL document CHEMBL1126647, “Fluorine-18-labeled progestin ketals: synthesis and target tissue uptake selectivity of potential imaging agents for receptor-positive breast tumors” (J Med Chem, 1993).

Legend:
[1] = biological target: T1, Progesterone receptor (Rattus norvegicus) (UniProt Q63449); assay: Tissue distribution in liver 1 hr after [18F]4 injection into estrogen-primed immature rats at normal dose; assay type: functional, tissue-based
T1 sequence (whole entry): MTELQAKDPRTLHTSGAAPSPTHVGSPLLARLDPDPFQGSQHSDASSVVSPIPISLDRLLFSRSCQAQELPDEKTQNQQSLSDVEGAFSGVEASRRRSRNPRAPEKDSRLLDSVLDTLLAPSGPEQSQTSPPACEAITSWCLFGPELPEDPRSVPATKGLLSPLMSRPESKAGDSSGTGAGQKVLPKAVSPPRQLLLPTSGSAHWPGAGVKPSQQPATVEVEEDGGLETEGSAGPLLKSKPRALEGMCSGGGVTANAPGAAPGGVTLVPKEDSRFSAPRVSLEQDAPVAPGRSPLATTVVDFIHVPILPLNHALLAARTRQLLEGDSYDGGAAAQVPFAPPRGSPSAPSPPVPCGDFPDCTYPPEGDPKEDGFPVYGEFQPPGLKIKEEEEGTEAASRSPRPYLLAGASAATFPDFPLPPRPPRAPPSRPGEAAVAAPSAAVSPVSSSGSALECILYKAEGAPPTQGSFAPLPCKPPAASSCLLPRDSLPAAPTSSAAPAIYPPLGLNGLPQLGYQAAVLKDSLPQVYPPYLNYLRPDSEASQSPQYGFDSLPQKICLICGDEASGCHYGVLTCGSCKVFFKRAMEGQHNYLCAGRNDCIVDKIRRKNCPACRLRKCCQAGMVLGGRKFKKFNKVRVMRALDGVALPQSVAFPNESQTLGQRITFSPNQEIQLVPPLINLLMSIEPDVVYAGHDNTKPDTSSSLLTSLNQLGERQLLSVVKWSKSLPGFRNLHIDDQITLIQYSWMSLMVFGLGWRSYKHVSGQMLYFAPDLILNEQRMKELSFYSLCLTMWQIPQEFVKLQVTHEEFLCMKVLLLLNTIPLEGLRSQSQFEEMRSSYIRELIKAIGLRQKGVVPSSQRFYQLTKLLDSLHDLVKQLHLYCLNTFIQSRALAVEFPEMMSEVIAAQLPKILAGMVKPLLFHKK
Procedure, shortened: (§1)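 Female Sprague-Dawley rats, 23 days old, primed with estradiol 5 μg s.c. in 20% ethanol/sunflower oil on two days and used 24 h later. Under ether, they received 51 μCi tracer (30 Ci/mmol) iv via the tail vein in 0.1 mL 10% ethanol/saline. Killed by decapitation at 1 h; tissues weighed and gamma-counted. Results as %ID/g or tissue ratios, mean ± SD, n = 5.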

[2] = biological target: T1, Progesterone receptor (Rattus norvegicus); assay: Tissue distribution in ovaries 3 hr after [18F]4 injection into estrogen-primed immature rats; assay type: functional, tissue-based; details: Female gonad
Procedure, shortened: (§2)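 Immature female Sprague-Dawley rats, estradiol-primed (5 μg s.c. in 20% ethanol/sunflower oil, two successive days, used 24 h later). Tracer (30 Ci/mmol) in 10% ethanol/saline was injected iv into the tail vein under ether anesthesia. Animals were decapitated 3 h postinjection; organs weighed and gamma-counted. %ID/g, mean ± SD, n = 5.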

[3] = biological target: T1, Progesterone receptor (Rattus norvegicus); assay: Tissue distribution in kidney 1 hr after [18F]4 injection into estrogen-primed immature rats at normal dose; assay type: functional, tissue-based; procedure, shortened: as §1
[4] = biological target: T1, Progesterone receptor (Rattus norvegicus); assay: Tissue distribution in bone 3 hr after [18F]4 injection into estrogen-primed immature rats; assay type: functional, tissue-based; details: Bone element; procedure, shortened: as §2
[5] = biological target: T1, Progesterone receptor (Rattus norvegicus); assay: Tissue distribution in ovaries 1 hr after [18F]4 injection into estrogen-primed immature rats co-injected with uterine uptake blocker (ORG2058); assay type: functional, tissue-based; details: Female gonad
Procedure, shortened: (§3)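 Blocking group: estrogen-primed immature female Sprague-Dawley rats (estradiol 5 μg s.c. ×2 days, used 24 h later). ORG 2058 18 μg was co-injected with the tracer dose iv via tail vein, 0.2 mL injection volume in 10% ethanol/saline. Killed 1 h later; tissues weighed and gamma-counted. Results as %ID/g or ratios, mean ± SD, n = 5.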

[6] = biological target: T1, Progesterone receptor (Rattus norvegicus); assay: Tissue distribution in uterus 1 hr after [18F]-4 injection into estrogen-primed immature rats co-injected with uterin uptake blocker (ORG 2058); assay type: functional, tissue-based; procedure, shortened: as §3
[7] = biological target: T1, Progesterone receptor (Rattus norvegicus); assay: Tissue distribution in uterus/muscle 1 hr after [18F]4 injection into estrogen-primed immature rats co-injected ORG 2058 (uterine uptake blocker); assay type: functional, tissue-based; procedure, shortened: as §3
[8] = biological target: T1, Progesterone receptor (Rattus norvegicus); assay: Tissue distribution in brain 3 hr after [18F]4 injection into estrogen-primed immature rats; assay type: functional, tissue-based; procedure, shortened: as §2
[9] = biological target: T1, Progesterone receptor (Rattus norvegicus); assay: Tissue distribution in lung 3 hr after [18F]4 injection into estrogen-primed immature rats; assay type: functional, tissue-based; procedure, shortened: as §2
[10] = biological target: T1, Progesterone receptor (Rattus norvegicus); assay: Tissue distribution in uterus/blood 1 hr after [18F]4 injection into estrogen-primed immature rats co-injected with uterine uptake blocker (ORG 2058); assay type: functional, tissue-based; procedure, shortened: as §3
[11] = biological target: T1, Progesterone receptor (Rattus norvegicus); assay: Tissue distribution in brain 1 hr after [18F]-4 injection into estrogen-primed immature rats at low dose; assay type: functional, tissue-based
Procedure, shortened: (§4)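 Estrogen-primed immature female Sprague-Dawley rats (estradiol 5 μg s.c. daily ×2, used 24 h later) were given a reduced tracer dose of 30 μCi in 0.04 mL 10% ethanol/saline, tail vein iv, under ether. Decapitated at 1 h; organs weighed and gamma-counted. Results as %ID/g or uterus/tissue ratio, mean ± SD, n = 5.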

[12] = biological target: T1, Progesterone receptor (Rattus norvegicus); assay: Tissue distribution in kidney 3 hr after [18F]4 injection into estrogen-primed immature rats; assay type: functional, tissue-based; procedure, shortened: as §2
[13] = Partition coefficient (logP); assay type: physicochemical; details: octanol/water
Procedure, shortened: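 Octanol/water partition measured as log P by the Minick method. For some reference progestins, log P was also measured by shake flask.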

[14] = biological target: T1, Progesterone receptor (Rattus norvegicus); assay: Tissue distribution in ovaries 1 hr after [18F]4 injection into estrogen-primed immature rats at low dose; assay type: functional, tissue-based; details: Female gonad; procedure, shortened: as §4
[15] = biological target: T1, Progesterone receptor (Rattus norvegicus); assay: Tissue distribution in lung 1 hr after [18F]4 injection into estrogen-primed immature rats at low dose; assay type: functional, tissue-based; procedure, shortened: as §4
[16] = biological target: T1, Progesterone receptor (Rattus norvegicus); assay: Tissue distribution in uterus/blood 1 hr after [18F]4 injection into estrogen-primed immature rats at low dose; assay type: functional, tissue-based; procedure, shortened: as §4
[17] = biological target: T1, Progesterone receptor (Rattus norvegicus); assay: Tissue distribution in uterus/muscle 1 hr after [18F]4 injection into estrogen-primed immature rats at normal dose; assay type: functional, tissue-based; procedure, shortened: as §1
[18] = biological target: T1, Progesterone receptor (Rattus norvegicus); assay: Tissue distribution in uterus 3 hr after [18F]4 injection into estrogen-primed immature rats; assay type: functional, tissue-based; procedure, shortened: as §2
[19] = biological target: T1, Progesterone receptor (Rattus norvegicus); assay: Tissue distribution in blood 3 hr after [18F]-4 injection into estrogen-primed immature rats; assay type: functional, tissue-based; procedure, shortened: as §2
[20] = biological target: T1, Progesterone receptor (Rattus norvegicus); assay: Tissue distribution in uterus/muscle 3 hr after [18F]4 injection into estrogen-primed immature rats; assay type: functional, tissue-based
Procedure, shortened: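 Immature female Sprague-Dawley rats (23 days old) were primed with 5 μg estradiol in 20% ethanol/sunflower oil s.c. on two successive days and used 24 h after the last injection. The 18F tracer (51 μCi, specific activity 30 Ci/mmol) in 10% ethanol/saline was given iv in the tail vein under ether anesthesia. Rats were decapitated at 3 h, and organs were weighed and gamma counted. Ratio of %ID/g, n = 5.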

[21] = biological target: T1, Progesterone receptor (Rattus norvegicus); assay: Tissue distribution in liver 3 hr after [18F]-4 injection into estrogen-primed immature rats; assay type: functional, tissue-based; procedure, shortened: as §2
[22] = biological target: T1, Progesterone receptor (Rattus norvegicus); assay: Tissue distribution in blood 1 hr after [18F]4 injection into estrogen-primed immature rats at low dose; assay type: functional, tissue-based; procedure, shortened: as §4
[23] = biological target: T1, Progesterone receptor (Rattus norvegicus); assay: Tissue distribution in bone 1 hr after [18F]4 injection into estrogen-primed immature rats at normal dose; assay type: functional, tissue-based; details: Bone element; procedure, shortened: as §1
[24] = biological target: T1, Progesterone receptor (Rattus norvegicus); assay: Tissue distribution in muscle 1 hr after [18F]4 injection into estrogen-primed immature rats at normal dose; assay type: functional, tissue-based; procedure, shortened: as §1
[25] = biological target: T1, Progesterone receptor (Rattus norvegicus); assay: Tissue distribution in brain 1 hr after [18F]-4 injection into estrogen-primed immature rats co-injected with uterine uptake blocker (ORG 2058); assay type: functional, tissue-based; procedure, shortened: as §3
[26] = biological target: T1, Progesterone receptor (Rattus norvegicus); assay: Tissue distribution in blood 1 hr after [18F]4 injection into estrogen-primed immature rats co-injected uterine uptake blocker (ORG 2058); assay type: functional, tissue-based; procedure, shortened: as §3

Injected dose/g [1] [%]	Injected dose/g [2] [%]	Injected dose/g [3] [%]	Injected dose/g [4] [%]	Injected dose/g [5] [%]	Injected dose/g [6] [%]	uterus/muscle ratio [7]	Injected dose/g [8] [%]	Injected dose/g [9] [%]	uterus/blood ratio [10]	Injected dose/g [11] [%]	Injected dose/g [12] [%]	logP [13]	Injected dose/g [14] [%]	Injected dose/g [15] [%]	uterus/blood ratio [16]	uterus/muscle ratio [17]	Injected dose/g [18] [%]	Injected dose/g [19] [%]	uterus/muscle ratio [20]	Compound	also measured
4.25	1.78	1.42	0.64	1.37	0.86	2.42	0.06	0.22	3.69	0.39	0.45	4.92	2.66	0.72	14.5	8.2	3.86	0.1	27.9	C[C@@]1(c2ccc(F)cc2)O[C@@H]2CC3C4CCC5=CC(=O)CC[C@@H]5C4CC[C@]3(C)[C@]2(C(=O)CO)O1 (some centres not stated)	Injected dose/g [21]: 1.36%; Injected dose/g [22]: 0.28%; Injected dose/g [23]: 0.62%; Injected dose/g [24]: 0.44%; Injected dose/g [25]: 0.28%; Injected dose/g [26]: 0.23%
3.41	2.19	2.18	1.69	2.29	1.27	1.69	0.2	0.91	3.06	0.57	1.47	5.71	3.68	1.46	6.34	3.85	2.13	0.28	4.61	CC(=O)[C@@]12O[C@](C)(c3ccc(F)cc3)O[C@@H]1CC1C3CCC4=CC(=O)CC[C@]4(C)C3CC[C@@]12C (some centres not stated)	Injected dose/g [21]: 1.93%; Injected dose/g [22]: 0.52%; Injected dose/g [23]: 1.76%; Injected dose/g [24]: 0.82%; Injected dose/g [25]: 0.55%; Injected dose/g [26]: 0.43%
